Assay results reported in ChEMBL document CHEMBL4043061, “Potent, Selective, Allosteric Inhibition of Human Plasmin by Sulfated Non-Saccharide Glycosaminoglycan Mimetics” (J Med Chem, 2017).

Experiments:
Plasminogen [1] = biological target: T1, Plasminogen (Homo sapiens, UniProt P00747); test: Allosteric inhibition of full length human plasmin by using chromogenic substrate spectrozyme PL preincubated for 5 mins followed by substrate addition by spectrophotometric method
Method in brief: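 Inhibitor added from 0–20 mM aqueous stocks, or vehicle. After 5 min, Spectrozyme PL added (1 mM stock). Residual activity taken from initial rate of A405 rise. Logistic fit gives IC50, efficacy and Hill slope.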

Plasminogen [2] = biological target: T1, Plasminogen; test: Binding affinity to human plasmin assessed as loss of intrinsic tryptophan fluorescence at 250 uM by spectrofluorometric method
Prothrombin = Prothrombin (Homo sapiens, UniProt P00734); test: Inhibition of human thrombin by using chromogenic substrate spectrozyme TH preincubated for 5 mins followed by substrate addition by spectrophotometric method
Method in brief: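 Thrombin at 6 nM final, 25 °C, in 20 mM Tris-HCl pH 7.4 with 100 mM NaCl, 2.5 mM CaCl2, 0.1% PEG8000, 0.02% Tween80. Inhibitor (0–20 mM stock) or vehicle preincubated 5 min with enzyme. Spectrozyme TH added (1.0 mM stock). Residual activity read as initial rate of A405 increase and fitted to a sigmoidal dose–response curve.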

Coagulation factor X = Coagulation factor X (Homo sapiens, UniProt P00742); test: Inhibition of human F10a by using chromogenic substrate spectrozyme F10a preincubated for 5 mins followed by substrate addition by spectrophotometric method
Chain of Coagulation factor X (P00742 41-179 limits assumed): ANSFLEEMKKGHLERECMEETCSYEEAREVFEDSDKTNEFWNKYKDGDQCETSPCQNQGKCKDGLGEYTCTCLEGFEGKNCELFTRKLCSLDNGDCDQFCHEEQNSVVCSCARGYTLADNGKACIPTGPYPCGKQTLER
Chain of Coagulation factor X (P00742 235-488 limits assumed): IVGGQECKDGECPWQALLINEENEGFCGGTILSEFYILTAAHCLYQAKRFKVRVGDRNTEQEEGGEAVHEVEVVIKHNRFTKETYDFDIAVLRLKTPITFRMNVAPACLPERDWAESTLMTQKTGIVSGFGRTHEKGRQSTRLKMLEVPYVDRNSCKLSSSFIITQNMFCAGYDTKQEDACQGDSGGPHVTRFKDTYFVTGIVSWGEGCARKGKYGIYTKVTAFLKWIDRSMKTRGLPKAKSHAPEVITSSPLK
Method in brief: (§1)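 Tris-HCl pH 7.4 buffer (100 mM NaCl, 2.5 mM CaCl2, 0.1% PEG8000, 0.02% Tween80) at 37 °C; factor IXa buffer also held 33% ethylene glycol. Final enzyme: factor Xa 1.09 nM, XIa 0.75 nM, XIIa 10 nM, IXa 250 nM, trypsin 0.145 µg/mL, chymotrypsin […]. Inhibitor from 0–20 mM stock, 5 min preincubation, then substrate. Initial A405 rate, sigmoidal dose–response fit.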

Coagulation factor XI = Coagulation factor XI (Homo sapiens, UniProt P03951); test: Inhibition of human F11a by using chromogenic substrate S-2366 preincubated for 5 mins followed by substrate addition by spectrophotometric method; method in brief: as §1
Chain of Coagulation factor XI (P03951 19-387 limits assumed): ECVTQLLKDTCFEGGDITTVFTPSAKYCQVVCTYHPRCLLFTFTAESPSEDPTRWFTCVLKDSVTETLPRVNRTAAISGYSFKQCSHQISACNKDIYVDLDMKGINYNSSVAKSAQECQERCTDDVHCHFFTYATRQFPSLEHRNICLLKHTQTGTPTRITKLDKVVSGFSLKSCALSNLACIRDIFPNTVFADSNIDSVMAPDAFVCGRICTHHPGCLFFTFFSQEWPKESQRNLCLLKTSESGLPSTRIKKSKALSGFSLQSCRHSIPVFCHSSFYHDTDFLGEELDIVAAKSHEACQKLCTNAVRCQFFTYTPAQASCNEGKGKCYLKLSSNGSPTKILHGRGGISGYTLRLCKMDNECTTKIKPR
Chain of Coagulation factor XI (P03951 388-625 limits assumed): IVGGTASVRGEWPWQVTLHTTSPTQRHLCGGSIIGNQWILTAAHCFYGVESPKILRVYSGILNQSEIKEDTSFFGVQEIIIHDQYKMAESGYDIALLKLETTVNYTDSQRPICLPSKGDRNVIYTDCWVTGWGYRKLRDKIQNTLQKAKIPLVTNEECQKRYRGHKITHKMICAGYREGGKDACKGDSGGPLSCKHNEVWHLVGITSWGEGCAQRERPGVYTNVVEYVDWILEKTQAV

Plasminogen [3] = biological target: T1, Plasminogen; test: Binding affinity to human dansyl-EGR-chloromethylketone-plasmin complex assessed as loss of intrinsic tryptophan fluorescence by spectrofluorometric method
Coagulation factor IX = Coagulation factor IX (Homo sapiens, UniProt P00740); test: Inhibition of human F9a by using chromogenic substrate spectrozyme F9a preincubated for 5 mins followed by substrate addition by spectrophotometric method
Chain of Coagulation factor IX (P00740 47-191 limits assumed): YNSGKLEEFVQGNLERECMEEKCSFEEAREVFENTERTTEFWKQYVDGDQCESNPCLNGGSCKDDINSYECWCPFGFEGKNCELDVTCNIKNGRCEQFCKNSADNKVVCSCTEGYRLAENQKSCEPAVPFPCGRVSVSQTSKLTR
Chain of Coagulation factor IX (P00740 227-461 limits assumed): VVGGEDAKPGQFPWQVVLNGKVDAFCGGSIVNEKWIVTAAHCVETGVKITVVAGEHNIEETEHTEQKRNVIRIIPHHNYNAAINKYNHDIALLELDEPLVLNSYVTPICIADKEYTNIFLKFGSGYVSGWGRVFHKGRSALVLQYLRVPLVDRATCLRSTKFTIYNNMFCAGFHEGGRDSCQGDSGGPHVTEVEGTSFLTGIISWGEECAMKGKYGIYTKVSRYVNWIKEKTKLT

Coagulation factor XII = biological target: T2, Coagulation factor XII (Homo sapiens, UniProt P00748); test: Inhibition of human F12a by using chromogenic substrate spectrozyme F12a preincubated for 5 mins followed by substrate addition by spectrophotometric method
T2 sequence (P00748 whole entry): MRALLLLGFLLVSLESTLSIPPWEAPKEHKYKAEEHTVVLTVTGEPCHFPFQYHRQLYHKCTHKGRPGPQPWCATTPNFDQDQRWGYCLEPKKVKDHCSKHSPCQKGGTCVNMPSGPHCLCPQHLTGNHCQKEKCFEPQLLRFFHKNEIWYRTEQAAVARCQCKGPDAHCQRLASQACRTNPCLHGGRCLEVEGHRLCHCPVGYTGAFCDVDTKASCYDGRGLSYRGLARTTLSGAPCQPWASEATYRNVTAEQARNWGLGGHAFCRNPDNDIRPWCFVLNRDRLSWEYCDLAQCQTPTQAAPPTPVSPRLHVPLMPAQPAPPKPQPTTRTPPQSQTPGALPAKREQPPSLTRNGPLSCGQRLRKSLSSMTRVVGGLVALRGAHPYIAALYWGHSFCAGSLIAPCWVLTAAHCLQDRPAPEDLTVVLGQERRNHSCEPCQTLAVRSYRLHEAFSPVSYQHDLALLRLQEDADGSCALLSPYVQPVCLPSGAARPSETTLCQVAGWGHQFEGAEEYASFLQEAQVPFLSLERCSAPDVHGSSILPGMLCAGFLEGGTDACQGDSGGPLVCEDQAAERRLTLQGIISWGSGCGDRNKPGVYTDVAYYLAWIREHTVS

[4] = Inhibition of human trypsin using chromogenic substrate SS-2222 preincubated for 5 mins followed by substrate addition by spectrophotometric method; method in brief: as §1
[5] = Inhibition of human chymotrypsin using chromogenic substrate spectrozyme Cty preincubated for 5 mins followed by substrate addition by spectrophotometric method; method in brief: as §1

T1 sequence (P00747 97-580 limits assumed): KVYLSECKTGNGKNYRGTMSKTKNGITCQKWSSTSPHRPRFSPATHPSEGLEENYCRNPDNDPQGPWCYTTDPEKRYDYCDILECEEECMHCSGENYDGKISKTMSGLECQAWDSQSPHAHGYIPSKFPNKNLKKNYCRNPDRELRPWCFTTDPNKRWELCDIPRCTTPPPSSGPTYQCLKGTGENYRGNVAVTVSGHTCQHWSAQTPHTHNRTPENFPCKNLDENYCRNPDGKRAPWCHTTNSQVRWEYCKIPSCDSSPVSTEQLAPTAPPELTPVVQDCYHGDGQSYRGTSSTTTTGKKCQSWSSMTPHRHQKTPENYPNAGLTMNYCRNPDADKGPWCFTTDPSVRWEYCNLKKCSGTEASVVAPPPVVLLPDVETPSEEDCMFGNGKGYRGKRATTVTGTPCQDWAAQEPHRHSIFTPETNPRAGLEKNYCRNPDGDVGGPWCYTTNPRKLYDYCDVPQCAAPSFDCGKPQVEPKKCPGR
T1 sequence (P00747 581-810 limits assumed): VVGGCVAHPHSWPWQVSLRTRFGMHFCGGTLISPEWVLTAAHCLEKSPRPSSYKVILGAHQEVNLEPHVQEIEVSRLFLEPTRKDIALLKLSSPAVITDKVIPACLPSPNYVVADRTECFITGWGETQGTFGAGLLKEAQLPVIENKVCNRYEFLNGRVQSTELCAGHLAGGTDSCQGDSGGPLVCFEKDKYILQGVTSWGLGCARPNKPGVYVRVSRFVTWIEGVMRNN

Row | IC50 (Plasminogen [1]) [µM] | SMILES | further results
1 | 47 | O=c1cc(-c2ccc(OS(=O)(=O)O)cc2)oc2cc(OS(=O)(=O)O)cc(OCc3ccc(-c4ccc(COc5cc(OS(=O)(=O)O)cc6oc(-c7ccc(OS(=O)(=O)O)cc7)cc(=O)c56)cc4)cc3)c12 | –
2 | 121 | O=c1cc(-c2ccc(OS(=O)(=O)O)cc2)oc2cc(OS(=O)(=O)O)cc(OC/C=C/COc3cc(OS(=O)(=O)O)cc4oc(-c5ccc(OS(=O)(=O)O)cc5)cc(=O)c34)c12 | Kd (Plasminogen [2]): 3.6 µM
3 | 282 | O=c1cc(-c2ccc(OS(=O)(=O)O)cc2)oc2cc(OS(=O)(=O)O)cc(OCCCCOc3cc(OS(=O)(=O)O)cc4oc(-c5ccc(OS(=O)(=O)O)cc5)cc(=O)c34)c12 | –
4 | 73 | O=c1c(OS(=O)(=O)O)c(-c2ccc(OS(=O)(=O)O)c(OS(=O)(=O)O)c2)oc2cc(OS(=O)(=O)O)cc(OCc3cccc(COc4cc(OS(=O)(=O)O)cc5oc(-c6ccc(OS(=O)(=O)O)c(OS(=O)(=O)O)c6)c(OS(=O)(=O)O)c(=O)c45)c3)c12 | –
5 | 34 | O=c1cc(-c2ccc(OS(=O)(=O)O)cc2)oc2cc(OS(=O)(=O)O)cc(OCc3cccc(COc4cc(OS(=O)(=O)O)cc5oc(-c6ccc(OS(=O)(=O)O)cc6)cc(=O)c45)c3)c12 | –
6 | 34 | O=c1cc(-c2ccc(OS(=O)(=O)O)cc2)oc2cc(OS(=O)(=O)O)cc(OCc3ccc(COc4cc(OS(=O)(=O)O)cc5oc(-c6ccc(OS(=O)(=O)O)cc6)cc(=O)c45)cc3)c12 | –
7 | 116 | O=c1c(O)c(-c2ccc(O)c(O)c2)oc2cc(O)cc(OCc3ccc(COc4cc(O)cc5oc(-c6ccc(O)c(O)c6)c(O)c(=O)c45)cc3)c12 | IC50 (Prothrombin): 267 µM; IC50 (Coagulation factor X): 212 µM; IC50 (Coagulation factor XI): 208 µM
8 | 6.5 | Cc1cc(COc2cc(OS(=O)(=O)O)cc3oc(-c4ccc(OS(=O)(=O)O)c(OS(=O)(=O)O)c4)c(OS(=O)(=O)O)c(=O)c23)c(C)cc1COc1cc(OS(=O)(=O)O)cc2oc(-c3ccc(OS(=O)(=O)O)c(OS(=O)(=O)O)c3)c(OS(=O)(=O)O)c(=O)c12 | Kd (Plasminogen [2]): 1 µM
9 | 20 | Cc1cc(COc2cc(OS(=O)(=O)O)cc3oc(-c4ccc(OS(=O)(=O)O)cc4)cc(=O)c23)c(C)cc1COc1cc(OS(=O)(=O)O)cc2oc(-c3ccc(OS(=O)(=O)O)cc3)cc(=O)c12 | Kd (Plasminogen [2]): 1.9 µM; Kd (Plasminogen [3]): 5.4 µM
10 | 37 | O=c1c(OS(=O)(=O)O)c(-c2ccc(OS(=O)(=O)O)c(OS(=O)(=O)O)c2)oc2cc(OS(=O)(=O)O)cc(OCc3ccc(-c4ccc(COc5cc(OS(=O)(=O)O)cc6oc(-c7ccc(OS(=O)(=O)O)c(OS(=O)(=O)O)c7)c(OS(=O)(=O)O)c(=O)c56)cc4)cc3)c12 | –
11 | 14 | O=c1cc(-c2ccc(OS(=O)(=O)O)cc2)oc2cc(OS(=O)(=O)O)cc(OCc3ccc(COc4cc(OS(=O)(=O)O)cc5oc(-c6ccc(OS(=O)(=O)O)c(OS(=O)(=O)O)c6)c(OS(=O)(=O)O)c(=O)c45)cc3)c12 | –
12 | 231 | O=c1c(OS(=O)(=O)O)c(-c2ccc(OS(=O)(=O)O)c(OS(=O)(=O)O)c2)oc2cc(OS(=O)(=O)O)cc(OCc3cccc(COc4cc(OS(=O)(=O)O)cc5oc(-c6ccc(OS(=O)(=O)O)c(OS(=O)(=O)O)c6)c(OS(=O)(=O)O)c(=O)c45)n3)c12 | –
13 | 71 | O=c1cc(-c2ccc(OS(=O)(=O)O)cc2)oc2cc(OS(=O)(=O)O)cc(OCCOc3cc(OS(=O)(=O)O)cc4oc(-c5ccc(OS(=O)(=O)O)cc5)cc(=O)c34)c12 | –
14 | 42 | O=c1cc(-c2ccc(OS(=O)(=O)O)cc2)oc2cc(OS(=O)(=O)O)cc(OCc3cccc(COc4cc(OS(=O)(=O)O)cc5oc(-c6ccc(OS(=O)(=O)O)cc6)cc(=O)c45)n3)c12 | –
15 | – | O=c1c(OS(=O)(=O)O)c(-c2ccc(OS(=O)(=O)O)c(OS(=O)(=O)O)c2)oc2cc(OS(=O)(=O)O)cc(OCc3ccc(COc4cc(OS(=O)(=O)O)cc5oc(-c6ccc(OS(=O)(=O)O)c(OS(=O)(=O)O)c6)c(OS(=O)(=O)O)c(=O)c45)cc3)c12 | IC50 (Prothrombin): 156 µM; IC50 (Coagulation factor X): 505 µM; IC50 (Coagulation factor XI): 180 µM; IC50 (Coagulation factor IX): > 2000 µM; IC50 (Coagulation factor XII): > 1000 µM; IC50 [4]: > 440 µM; IC50 [5]: 196 µM
16 | > 1000 | O=c1cc(-c2ccc(OS(=O)(=O)O)cc2)oc2cc(OS(=O)(=O)O)cc(OCCCOc3cc(OS(=O)(=O)O)cc4oc(-c5ccc(OS(=O)(=O)O)cc5)cc(=O)c34)c12 | –
